The subject of data set [1] is Liver microsome. In words: Drug metabolism in beagle dog liver microsomes assessed as 1alpha-hydroxylcinobufagin formation per mg of protein at 100 uM at 37 degC after 30 mins by UFLC-ESI-MS analysis. Conditions: 0.5 h. It counts as ADME, Canis lupus familiaris. A digest of the protocol: (§1)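 Liver microsomes (0.3 mg protein/ml) incubated with 100 µM substrate at 37°C for 30 min, in 100 mM potassium phosphate pH 7.4 with NADPH-generating system (1 mM NADP+, 10 mM glucose 6-phosphate, 1 unit/ml G6PDH, 4 mM MgCl2). Acetonitrile ≤1% final. Stopped with ice-cold acetonitrile and centrifuged. Metabolites identified by UFLC-ESI-MS and quantified by UFLC-DAD at 294 nm against authentic standard curves.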

In data set [2] the test system is Liver microsome. In words: Drug metabolism in beagle dog liver microsomes assessed as 1alpha-hydroxylcinobufagin formation at 100 uM at 37 degC after 30 mins by UFLC-ESI-MS analysis in presence of 10 uM sulfaphenazole CYP2C9 inhibitor. It counts as ADME, Canis lupus familiaris. The conditions noted are these: 0.5 h. An outline of the steps:
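Chemical inhibition: selective P450 inhibitors (furafylline, sulfaphenazole, ketoconazole) added to liver microsome incubations in 100 mM potassium phosphate pH 7.4 with NADPH-generating system at 37°C. Hydroxylated metabolite formation quantified by UFLC at 294 nm against standards. Mean ± S.D. of three experiments in duplicate.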
(In general: Liver microsomes are a subcellular fraction often used to study metabolism.)

Data set [3] relates to Liver microsome. Put plainly: Drug metabolism in beagle dog liver microsomes assessed as 1alpha-hydroxylcinobufagin formation at 100 uM at 37 degC after 30 mins by UFLC-ESI-MS analysis. Conditions: 0.5 h, read-out: Km(app). It counts as ADME, Canis lupus familiaris. An outline of the steps: as §1
A short description of data set [4]: Drug metabolism in Colony-bred Chinese Bama minipig liver microsomes assessed as 5beta-hydroxylcinobufagin formation at 100 uM at 37 degC after 30 mins by UFLC-ESI-MS analysis in presence of NADPH-generating system. It counts as ADME, Sus scrofa. Conditions: pig, 0.5 h. A digest of the protocol: as §1
The test system of data set [5] is Liver microsome. In words: Drug metabolism in human liver microsomes assessed as 1alpha-hydroxylcinobufagin formation at 100 uM at 37 degC after 30 mins by UFLC-ESI-MS analysis in presence of NADPH-generating system. It counts as ADME. The conditions noted are these: 0.5 h. An outline of the steps:
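CB (100 µM; acetonitrile ≤1% final) was incubated with pooled HLM (0.3 mg/ml) plus NADPH-generating system (1 mM NADP+, 10 mM glucose 6-phosphate, 1 unit/ml G6PDH, 4 mM MgCl2) in pH 7.4 phosphate buffer at 37°C for 30 min. Products were identified by UFLC-ESI-MS and quantified by UFLC-DAD at 294 nm.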

Data set [6] deals with Liver microsome. In words: Drug metabolism in human liver microsomes assessed as 5beta-hydroxylcinobufagin formation at 100 uM at 37 degC after 30 mins by UFLC-ESI-MS analysis in presence of 2 uM montelukast CYP2C8 inhibitor. The conditions noted are these: 0.5 h. The data set is classed as ADME. A digest of the protocol: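 Pooled human liver microsomes (10 donors, both sexes) in 100 mM potassium phosphate pH 7.4 were incubated with CB and a selective P450 inhibitor. Reaction was started with NADPH-generating system after 3 min preincubation at 37°C and stopped with ice-cold acetonitrile. Hydroxylated products were quantified by UFLC-DAD at 294 nm; three experiments in duplicate.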

The nature of data set [7]: Drug metabolism in Swiss-Hauschka (ICR) mouse liver microsomes assessed as 1alpha-hydroxylcinobufagin formation at 100 uM at 37 degC after 30 mins by UFLC-ESI-MS analysis. The data set is classed as ADME. Conditions: 0.5 h, read-out: Km(app). An outline of the steps: as §1
A short description of data set [8]: Drug metabolism in cynomolgus monkey liver microsomes assessed as 5beta-hydroxylcinobufaginn formation per mg of protein at 100 uM […] by UFLC-ESI-MS analysis. It counts as ADME, Macaca fascicularis. Conditions: 0.5 h.
For data set [9], the system named is Liver microsome. In words: Drug metabolism in human liver microsomes assessed as 5beta-hydroxylcinobufagin formation at 100 uM at 37 degC after 30 mins […] in presence of 2.5 uM 8-methoxypsoralen CYP2A6 inhibitor. The data set is classed as ADME. Conditions: 0.5 h.

As to `CC(=O)O[C@H]1[C@H]2O[C@]23[C@@H]2CC[C@@H]4C[C@@H](O)CC[C@]4(C)[C@H]2CC[C@]3(C)[C@H]1c1ccc(=O)oc1` [CINOBUFAGIN], the maximum rate (Vmax) in the data set on Liver microsome [1] was 1.28 nmol/min/mg; in data set [8], 1.84 nmol/min/mg. The Drug metabolism result (in the data set on Liver microsome [2]; in data set [4]; in the data set on Liver microsome [5]; in the data set on Liver microsome [6]; in the data set on Liver microsome [9]) was “metabolite_detected” each time. Moreover, the Km in the data set with Liver microsome [3] amounted to 3.3 µM; in [7], 14.1 µM.

In general, Vmax refers to the rate approached at saturating substrate. The Km is the concentration of substrate that gives half-maximal velocity.

The record behind these values is ChEMBL document CHEMBL3526081 (Drug Metab Dispos, 2011).
